According to ChEMBL document CHEMBL1141140, “Antifungal agents. 11. N-substituted derivatives of 1-[(aryl)(4-aryl-1H-pyrrol-3-yl)methyl]-1H-imidazole: synthesis, anti-Candida activity, and QSAR studies” (2005):
Values after ≈ are worked out from the molar mass of the structure shown.

Columns and labels:
Candida albicans [1] = assay: Ratio of the in vitro minimal inhibitory to that of bifonazole against Candida albicans (MIC(compound)/MIC(bifonazole)); assay type: functional
Procedure, shortened: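 Broth microdilution per NCCLS M27-A2 against 12 Candida albicans strains (AIDS oropharyngeal, HIV vulvovaginitis isolates, ATCC 24433 and 20891, lab strains 3153 and CA2). Inoculum ~10^4 cells/mL in RPMI 1640, pH 7.0; DMSO stocks 6.4 mg/mL, twofold dilutions 0.016–64 μg/mL; read at 24 h, 28 °C, no visible growth. Mean MIC over strains converted to μmol/mL, divided by bifonazole MIC.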

Candida albicans [2] = assay: In vitro concentration causing 90% inhibition of Candida albicans with percentage of resistant strains %R = 33.33 (MIC > 64 ug/mL) at a range of 0.25-0.5 ug/mL; assay type: functional
Candida albicans [3] = assay: In vitro concentration causing 50% inhibition of Candida albicans with percentage of resistant strains %R = 33.33 (MIC > 64 ug/mL) at a range of 0.25-0.5 ug/mL; assay type: functional
Candida albicans [4] = assay: In vitro minimal inhibitory concentration against Candida albicans with percentage of resistant strains %R = 33.33 (MIC > 64 ug/mL) at a range of 0.25-0.5 ug/mL; assay type: functional
Candida albicans [5] = assay: In vitro minimal inhibitory concentration against Candida albicans with percentage of resistant strains %R = 0 (MIC > 64 ug/mL) at a range of 0.062-0.5 ug/mL; assay type: functional
Candida albicans [6] = assay: In vitro concentration causing 50% inhibition of Candida albicans with percentage of resistant strains %R = 0 (MIC > 64 ug/mL) at a range of 0.062-0.5 ug/mL; assay type: functional
Candida albicans [7] = assay: In vitro concentration causing 90% inhibition of Candida albicans with percentage of resistant strains %R = 0 (MIC > 64 ug/mL) at a range of 0.062-0.5 ug/mL; assay type: functional
Candida albicans [8] = assay: In vitro concentration causing 50% inhibition of Candida albicans with percentage of resistant strains %R = 33.33 (MIC > 64 ug/mL) at a range of 0.125-2 ug/mL; assay type: functional
Candida albicans [9] = assay: In vitro minimal inhibitory concentration against Candida albicans with percentage of resistant strains %R = 33.33 (MIC > 64 ug/mL) at a range of 0.125-2 ug/mL; assay type: functional
Candida albicans [10] = assay: In vitro concentration causing 90% inhibition of Candida albicans with percentage of resistant strains %R = 33.33 (MIC > 64 ug/mL) at a range of 0.125-2 ug/mL; assay type: functional
Candida albicans [11] = assay: In vitro concentration causing 50% inhibition of Candida albicans with percentage of resistant strains %R = 41.66 (MIC > 64 ug/mL) at a range of 0.25-4 ug/mL; assay type: functional
Candida albicans [12] = assay: In vitro minimal inhibitory concentration against Candida albicans with percentage of resistant strains %R = 41.66 (MIC > 64 ug/mL) at a range of 0.25-4 ug/mL; assay type: functional
Candida albicans [13] = assay: In vitro concentration causing 90% inhibition of Candida albicans with percentage of resistant strains %R = 41.66 (MIC > 64 ug/mL) at a range of 0.25-4 ug/mL; assay type: functional
Candida albicans [14] = assay: In vitro concentration causing 90% inhibition of Candida albicans with percentage of resistant strains %R = 33.3 (MIC > 64 ug/mL) at a range of 0.25-32 ug/mL
Candida albicans [15] = assay: In vitro concentration causing 50% inhibition of Candida albicans with percentage of resistant strains %R = 33.3 (MIC > 64 ug/mL) at a range of 0.25-32 ug/mL
Candida albicans [16] = assay: In vitro minimal inhibitory concentration against Candida albicans with percentage of resistant strains %R = 33.3 (MIC > 64 ug/mL) at a range of 0.25-32 ug/mL
Candida albicans [17] = assay: In vitro concentration causing 50% inhibition of Candida albicans with percentage of resistant strains %R = 0 (MIC > 64 ug/mL) at a range of 0.016-0.5 ug/mL; assay type: functional
Candida albicans [18] = assay: In vitro minimal inhibitory concentration against Candida albicans with percentage of resistant strains %R = 0 (MIC > 64 ug/mL) at a range of 0.016-0.5 ug/mL; assay type: functional
Candida albicans [19] = assay: In vitro concentration causing 90% inhibition of Candida albicans with percentage of resistant strains %R = 0 (MIC > 64 ug/mL) at a range of 0.016-0.5 ug/mL; assay type: functional
Candida albicans [20] = assay: In vitro minimal inhibitory concentration against Candida albicans with percentage of resistant strains %R = 33.3 (MIC > 64 ug/mL) at a range of 0.065-4 ug/mL; assay type: functional
Candida albicans [21] = assay: In vitro concentration causing 90% inhibition of Candida albicans with percentage of resistant strains %R = 33.3 (MIC > 64 ug/mL) at a range of 0.065-4 ug/mL; assay type: functional
Candida albicans [22] = assay: In vitro concentration causing 50% inhibition of Candida albicans with percentage of resistant strains %R = 33.3 (MIC > 64 ug/mL) at a range of 0.065-4 ug/mL; assay type: functional

Row | SMILES | Ratio (Candida albicans [1]) | other results
1 | Fc1ccc(-n2ccc(C(c3ccccc3)n3ccnc3)c2)cc1 (stereo unspecified) | 4.1 | –
2 | c1ccc(-c2c[nH]cc2C(c2ccc3ccccc3c2)n2ccnc2)cc1 (stereo unspecified) | 3.8 | –
3 | Clc1ccc(-n2ccc(C(c3ccccc3)n3ccnc3)c2)cc1 (stereo unspecified) | 0.7 | –
4 | Cc1ccc(C(c2ccn(-c3ccc(Cl)cc3)c2)n2ccnc2)cc1 (stereo unspecified) | 1.1 | –
5 | c1ccc(C(c2ccc(-n3cccc3)cc2)n2ccnc2)cc1 (stereo unspecified) | 6.8 | –
6 | Fc1ccc(C(c2ccn(-c3ccc(Cl)cc3)c2)n2ccnc2)cc1 (stereo unspecified) | 2.8 | –
7 | Clc1ccc(-c2c[nH]cc2C(c2ccc(Cl)cc2Cl)n2ccnc2)cc1 (stereo unspecified) | 0.92 | MIC90 (Candida albicans [2]): 0.5 µg/mL (≈ 1.24 µM); MIC50 (Candida albicans [3]): 0.25 µg/mL (≈ 0.621 µM); MIC (Candida albicans [4]): 4.2 µg/mL (≈ 10.4 µM)
8 | Nc1ccc(-c2c[nH]cc2C(c2ccc(Cl)cc2Cl)n2ccnc2)cc1 (stereo unspecified) | 28 | –
9 | Oc1ccc(-c2c[nH]cc2C(c2ccc(Cl)cc2Cl)n2ccnc2)cc1 (stereo unspecified) | 26 | –
10 | CC(Cc1ccc(Cl)cc1Cl)n1ccnc1.COc1ccccc1 (stereo unspecified) | 1 | –
11 | CC(C)=CCn1cc(-c2ccc(Cl)cc2)c(C(c2ccccc2)n2ccnc2)c1 (stereo unspecified) | 0.043 | MIC (Candida albicans [5]): 0.194 µg/mL (≈ 0.483 µM); MIC50 (Candida albicans [6]): 0.065 µg/mL (≈ 0.162 µM); MIC90 (Candida albicans [7]): 0.5 µg/mL (≈ 1.24 µM)
12 | C=CCn1cc(-c2ccc(Cl)cc2)c(C(c2ccc(Cl)cc2Cl)n2ccnc2)c1 (stereo unspecified) | 0.15 | MIC50 (Candida albicans [8]): 0.5 µg/mL (≈ 1.13 µM); MIC (Candida albicans [9]): 0.73 µg/mL (≈ 1.65 µM); MIC90 (Candida albicans [10]): 2 µg/mL (≈ 4.52 µM)
13 | CCn1cc(-c2ccc(Cl)cc2Cl)c(C(c2ccccc2)n2ccnc2)c1 (stereo unspecified) | 0.33 | MIC50 (Candida albicans [11]): 1 µg/mL (≈ 2.52 µM); MIC (Candida albicans [12]): 1.46 µg/mL (≈ 3.68 µM); MIC90 (Candida albicans [13]): 2 µg/mL (≈ 5.05 µM)
14 | CCn1cc(-c2ccc(Cl)cc2)c(C(c2ccccc2)n2ccnc2)c1 (stereo unspecified) | 0.11 | MIC90 (Candida albicans [14]): 8 µg/mL (≈ 22.1 µM); MIC50 (Candida albicans [15]): 1 µg/mL (≈ 2.76 µM); MIC (Candida albicans [16]): 5.59 µg/mL (≈ 15.4 µM)
15 | CCCn1cc(-c2ccc(Cl)cc2)c(C(c2ccccc2)n2ccnc2)c1 (stereo unspecified) | 0.023 | MIC50 (Candida albicans [17]): 0.016 µg/mL (≈ 0.0426 µM); MIC (Candida albicans [18]): 0.096 µg/mL (≈ 0.255 µM); MIC90 (Candida albicans [19]): 0.032 µg/mL (≈ 0.0851 µM)
16 | Fc1ccc(C(c2ccn(-c3ccccc3)c2)n2ccnc2)cc1 (stereo unspecified) | 1.8 | –
17 | CSc1ccc(-c2c[nH]cc2C(c2ccc(Cl)cc2Cl)n2ccnc2)cc1 (stereo unspecified) | 2.8 | –
18 | FC(F)(F)c1ccc(-c2c[nH]cc2C(c2ccc(Cl)cc2Cl)n2ccnc2)cc1 (stereo unspecified) | 2.2 | –
19 | CC(Cc1ccc(N)cc1)n1ccnc1.COc1ccccc1 (stereo unspecified) | 1.4 | –
20 | Clc1ccc(C(c2ccn(-c3ccc(Cl)cc3)c2)n2ccnc2)cc1 (stereo unspecified) | 7.3 | –
21 | Clc1ccc(-c2c[nH]cc2C(c2ccccc2)n2ccnc2)cc1 (stereo unspecified) | 0.66 | MIC (Candida albicans [20]): 2.5 µg/mL (≈ 7.49 µM); MIC90 (Candida albicans [21]): 4 µg/mL (≈ 12 µM); MIC50 (Candida albicans [22]): 0.125 µg/mL (≈ 0.374 µM)
22 | N#Cc1ccc(-c2c[nH]cc2C(c2ccc(Cl)cc2Cl)n2ccnc2)cc1 (stereo unspecified) | 4.3 | –
23 | O=[N+]([O-])c1ccc(-c2c[nH]cc2C(c2ccc(Cl)cc2Cl)n2ccnc2)cc1 (stereo unspecified) | 4.5 | –
24 | Clc1ccc(C(c2c[nH]cc2-c2ccc(-c3ccccc3)cc2)n2ccnc2)c(Cl)c1 (stereo unspecified) | 4.3 | –
25 | Clc1ccc(C(c2c[nH]cc2-c2ccc(-n3cccc3)cc2)n2ccnc2)c(Cl)c1 (stereo unspecified) | 1.3 | –
